Source: ChEMBL document CHEMBL1148948, “Biotransformation of nobiletin by Aspergillus niger and the antimutagenic activity of a metabolite, 4'-hydroxy-5,6,7,8,3'-pentamethoxyflavone” (2004)
The source made the active and inactive calls.

Columns and labels:
Type in all cases: functional, organism-based
Settings in all cases: Salmonella enterica subsp. enterica serovar Typhimurium
Salmonella typhimurium [1] = experiment: Antimutagenic activity in Salmonella Typhimurium TA1535 carrying pSK1002 containing umuC'-lacZ fused gene assessed as suppression of furyfuramide-induced SOS response to alteration in DNA synthesis measured by beta-galactosidase activity by Umu test
Summary of the method: (§1)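 S. typhimurium TA1535/pSK1002 (umuC′-′lacZ fusion on the plasmid). The overnight culture was diluted 50-fold in fresh TGA medium and grown at 37 °C to A600 0.25-0.30. SOS induction was read as β-galactosidase activity in Miller units. The S9 mix used rat liver S9 (phenobarbital/5,6-benzoflavone-pretreated males) with G-6-P, NADH and NADPH cofactors.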

Salmonella typhimurium [2] = experiment: Antimutagenic activity in Salmonella Typhimurium TA1535 carrying pSK1002 containing umuC'-lacZ fused gene assessed as suppression of MeIQ-induced SOS response to alteration in DNA synthesis measured by beta-galactosidase activity by Umu test; summary of the method: as §1
Salmonella typhimurium [3] = experiment: Antimutagenic activity in Salmonella Typhimurium TA1535 carrying pSK1002 containing umuC'-lacZ fused gene assessed as suppression of 0.1 j/M2 UV light-induced SOS response to alteration in DNA synthesis measured by beta-galactosidase activity by Umu test; summary of the method: as §1
Salmonella typhimurium [4] = experiment: Antimutagenic activity in Salmonella Typhimurium TA1535 carrying pSK1002 containing umuC'-lacZ fused gene assessed as suppression of Trp-P-1-induced SOS response to alteration in DNA synthesis measured by beta-galactosidase activity by Umu test; summary of the method: as §1

Measured: Activity

COc1ccc(-c2cc(=O)c3c(OC)c(OC)c(OC)c(OC)c3o2)cc1OC
active: all assays above
